Reference: ChEMBL document CHEMBL3227986, “Design of species- or isozyme-specific enzyme inhibitors. 1. Effect of thymidine substituents on affinity for the thymidine site of hamster cytoplasmic thymidine kinase” (J Med Chem, 1979)
Activity calls are given as the source filed them. The rule behind the calls is not given here.

Tests used:
[1] = biological target: T1, Thymidine kinase, cytosolic (Cricetulus griseus) (UniProt P09768); assay: Inhibition of thymidine kinase in BHK21 (C13) cells using thymidine as substrate assessed as formation of TMP at […]; type: cell-based; settings: Mesocricetus auratus
T1 sequence (whole entry): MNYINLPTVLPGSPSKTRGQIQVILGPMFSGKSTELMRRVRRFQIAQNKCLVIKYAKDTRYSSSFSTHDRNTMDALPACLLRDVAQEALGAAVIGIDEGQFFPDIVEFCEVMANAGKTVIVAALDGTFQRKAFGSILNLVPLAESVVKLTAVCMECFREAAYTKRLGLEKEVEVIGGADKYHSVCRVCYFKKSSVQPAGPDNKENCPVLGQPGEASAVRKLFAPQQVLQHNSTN

[2] = biological target: T1, Thymidine kinase, cytosolic (Cricetulus griseus); assay: Inhibition of thymidine kinase in BHK21 (C13) cells using thymidine as substrate assessed as formation of TMP at 1.4 mM; type: cell-based; settings: Mesocricetus auratus
How it was run: (§1)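 BHK21(C13) 100000g supernatant in Tris-HCl 0.05 M pH 8.0, ATP 5 mM, MgCl2 2.5 mM, [14C]thymidine 3.6 μM, 10 min at 37 °C. Reaction stopped by boiling; [14C]TMP bound to DEAE-cellulose disks and counted by liquid scintillation, corrected for unincubated blanks.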

[3] = biological target: T2, Thymidine kinase, cytosolic (Mus musculus, UniProt P04184); assay: Competitive inhibition of thymidine kinase in mouse Ehrlich's ascites cells
T2 sequence (P04184 whole entry): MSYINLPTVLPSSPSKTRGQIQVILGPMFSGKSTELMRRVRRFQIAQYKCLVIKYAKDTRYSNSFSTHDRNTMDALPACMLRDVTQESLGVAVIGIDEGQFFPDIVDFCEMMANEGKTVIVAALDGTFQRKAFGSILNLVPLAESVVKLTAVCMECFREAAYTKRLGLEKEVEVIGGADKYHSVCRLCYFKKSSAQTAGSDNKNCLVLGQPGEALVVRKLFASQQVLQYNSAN

[4] = biological target: T1, Thymidine kinase, cytosolic (Cricetulus griseus); assay: Inhibition of thymidine kinase in BHK21 (C13) cells using thymidine as substrate assessed as formation of TMP at 0.28 mM; type: cell-based; settings: Mesocricetus auratus; how it was run: as §1
[5] = biological target: T1, Thymidine kinase, cytosolic (Cricetulus griseus); assay: Inhibition of thymidine kinase in BHK21 (C13) cells using [14C]thymidine at 50 uM after 10 mins by liquid scintillation spectrometer analysis relative to control in presence of Mg2+; type: cell-based; settings: Mesocricetus auratus
[6] = biological target: T1, Thymidine kinase, cytosolic (Cricetulus griseus); assay: Inhibition of thymidine kinase in BHK21 (C13) cells using thymidine as substrate assessed as formation of TMP at 0.2 mM; type: cell-based; settings: Mesocricetus auratus; how it was run: as §1
[7] = biological target: T1, Thymidine kinase, cytosolic (Cricetulus griseus); assay: Inhibition of thymidine kinase in BHK21 (C13) cells using thymidine as substrate assessed as formation of TMP at 0.1 mM; type: cell-based; settings: Mesocricetus auratus; how it was run: as §1
[8] = biological target: T1, Thymidine kinase, cytosolic (Cricetulus griseus); assay: Inhibition of thymidine kinase in BHK21 (C13) cells using [14C]thymidine at 200 uM after 10 mins by liquid scintillation spectrometer analysis relative to control in presence of Mg2+; type: cell-based; settings: Mesocricetus auratus
[9] = biological target: T1, Thymidine kinase, cytosolic (Cricetulus griseus); assay: Inhibition of thymidine kinase in BHK21 (C13) cells using thymidine as substrate assessed as formation of TMP at 7.2 mM; type: cell-based; settings: Mesocricetus auratus; how it was run: as §1
[10] = biological target: T1, Thymidine kinase, cytosolic (Cricetulus griseus); assay: Inhibition of thymidine kinase in BHK21 (C13) cells using thymidine as substrate assessed as formation of TMP at 14.4 mM; type: cell-based; settings: Mesocricetus auratus; how it was run: as §1
[11] = biological target: T1, Thymidine kinase, cytosolic (Cricetulus griseus); assay: Activity at thymidine kinase in BHK21 (C13) cells at 60 uM after 30 mins relative to thymidine; type: cell-based; settings: Mesocricetus auratus
How it was run: (§2)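 Radiolabeled thymidine or 2'-deoxyuridine derivatives tested as substrates: 40 μL BHK21(C13) 100000g supernatant, Tris-HCl 0.05 M pH 8.0, ATP 5 mM, MgCl2 2.5 mM, no thymidine, 30 min at 37 °C. Products separated by paper electrophoresis in 0.05 M triethylammonium bicarbonate pH 7.6; radioactivity counted in the TMP region.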

[12] = biological target: T1, Thymidine kinase, cytosolic (Cricetulus griseus); assay: Inhibition of thymidine kinase in BHK21 (C13) cells using thymidine as substrate assessed as formation of TMP at 6.6 mM; type: cell-based; settings: Mesocricetus auratus; how it was run: as §1
[13] = biological target: T1, Thymidine kinase, cytosolic (Cricetulus griseus); assay: Inhibition of thymidine kinase in BHK21 (C13) cells using thymidine as substrate assessed as formation of TMP at 13.2 mM; type: cell-based; settings: Mesocricetus auratus; how it was run: as §1
[14] = biological target: T1, Thymidine kinase, cytosolic (Cricetulus griseus); assay: Activity at thymidine kinase in BHK21 (C13) cells at 400 uM after 30 mins relative to thymidine; type: cell-based; settings: Mesocricetus auratus; how it was run: as §2
[15] = biological target: T3, Thymidine kinase 2, mitochondrial (Homo sapiens) (UniProt O00142); assay: Inhibition of human mitochondrial thymidine kinase using [14C]thymidine after 10 mins by liquid scintillation spectrometer analysis relative to control in presence of Mg2+
T3 sequence (whole entry): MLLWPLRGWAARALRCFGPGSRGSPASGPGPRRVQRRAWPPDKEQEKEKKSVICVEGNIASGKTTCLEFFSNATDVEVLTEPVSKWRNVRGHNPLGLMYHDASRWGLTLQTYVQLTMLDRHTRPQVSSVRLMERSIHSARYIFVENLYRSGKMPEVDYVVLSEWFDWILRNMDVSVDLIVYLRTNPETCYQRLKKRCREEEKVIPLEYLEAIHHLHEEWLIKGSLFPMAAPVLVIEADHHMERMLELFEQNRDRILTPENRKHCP

[16] = biological target: T4, Thymidine kinase, cytosolic (Homo sapiens) (UniProt P04183); assay: Inhibition of human cytoplasmic thymidine kinase using [14C]thymidine after 10 mins by liquid scintillation spectrometer analysis relative to control in presence of Mg2+
T4 sequence (whole entry): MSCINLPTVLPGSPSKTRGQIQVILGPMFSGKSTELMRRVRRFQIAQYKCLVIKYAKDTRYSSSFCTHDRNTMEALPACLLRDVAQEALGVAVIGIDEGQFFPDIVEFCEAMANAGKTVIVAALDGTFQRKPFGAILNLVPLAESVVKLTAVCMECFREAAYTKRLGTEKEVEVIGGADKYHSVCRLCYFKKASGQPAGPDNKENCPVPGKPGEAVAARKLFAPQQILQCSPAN

[17] = biological target: T1, Thymidine kinase, cytosolic (Cricetulus griseus); assay: Inhibition of thymidine kinase in BHK21 (C13) cells using [14C]thymidine after 10 mins by liquid scintillation spectrometer analysis relative to control in presence of Mg2+; type: cell-based; settings: Mesocricetus auratus
How it was run: (§3)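 BHK21(C13) high-speed supernatant, 10 min at 37 °C, [14C]TMP on DEAE-cellulose disks, scintillation counting. Phosphate donors (nucleoside triphosphates 5 mM, giving 2.5 mM Mg2+ triphosphates) tested with 14.4 μM [14C]thymidine. Inhibitor assays used 0.19 mM [14C]thymidine: 5-iodo nucleosides at 0.19 mM with saturating Mg2+-ATP, or dCTP 5 mM with ATP 5 mM and MgCl2 7.5 mM.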

[18] = biological target: T1, Thymidine kinase, cytosolic (Cricetulus griseus); assay: Inhibition of thymidine kinase in BHK21 (C13) cells using thymidine as substrate assessed as formation of TMP at 6.8 mM; type: cell-based; settings: Mesocricetus auratus; how it was run: as §1
[19] = biological target: T1, Thymidine kinase, cytosolic (Cricetulus griseus); assay: Inhibition of thymidine kinase in BHK21 (C13) cells using thymidine as substrate assessed as formation of TMP at 3.4 mM; type: cell-based; settings: Mesocricetus auratus; how it was run: as §1
[20] = biological target: T4, Thymidine kinase, cytosolic (Homo sapiens); assay: Effect on human cytoplasmic thymidine kinase using [14C]thymidine at 2 mM after 10 mins by liquid scintillation spectrometer analysis relative to control in presence of Mg2+
[21] = biological target: T3, Thymidine kinase 2, mitochondrial (Homo sapiens); assay: Effect on human mitochondrial thymidine kinase using [14C]thymidine at 2 mM after 10 mins by liquid scintillation spectrometer analysis relative to control in presence of Mg2+
[22] = biological target: T1, Thymidine kinase, cytosolic (Cricetulus griseus); assay: Effect on thymidine kinase in BHK21 (C13) cells using [14C]thymidine at 5 mM after 10 mins by liquid scintillation spectrometer analysis relative to control in presence of Mg2+; type: cell-based; settings: Mesocricetus auratus; how it was run: as §3
[23] = biological target: T1, Thymidine kinase, cytosolic (Cricetulus griseus); assay: Inhibition of thymidine kinase in BHK21 (C13) cells using thymidine as substrate assessed as formation of TMP at 0.74 mM; type: cell-based; settings: Mesocricetus auratus; how it was run: as §1

`CC[S+]([O-])C[C@H]1O[C@@H](n2cc(C)c(=O)[nH]c2=O)C[C@@H]1O` (some centres not stated) was tested, and the inhibition [1] was 30% and the inhibition [2] was 13%.

Molecule `CCOC1N([C@H]2C[C@H](O)[C@@H](CO)O2)C(=O)NC(=O)C1(C)Br` (single isomer, unassigned; more polar) has a Ki [3] of 24 µM.

In the case of `CCS[C@H]1C[C@H](n2cc(C)c(=O)[nH]c2=O)O[C@@H]1CO`, the inhibition [4] is reported as 31% and the inhibition [2] is reported as 60%.

With `Cc1cn([C@H]2C[C@H](O)[C@@H](COP(=O)(O)OP(=O)(O)OP(=O)(O)O)O2)c(=O)[nH]c1=O` the inhibition [5] was “Active”.

`CCn1c(=O)c(C)cn([C@H]2C[C@H](O)[C@@H](CO)O2)c1=O` showed an inhibition [6] of 26% and an inhibition [7] of 13%.

`CCNc1cn([C@H]2C[C@H](O)[C@@H](COP(=O)(O)OP(=O)(O)OP(=O)(O)O)O2)c(=O)[nH]c1=O` was tested, and the inhibition [8] was “Active”.

`CCn1c(=O)ccn([C@H]2C[C@H](O)[C@@H](CO)O2)c1=O` was tested, and the inhibition [9] was 24% and the inhibition [10] was 45%.

With `CC(=O)NCCCC(=O)Nc1cn([C@H]2C[C@H](O)[C@@H](CO)O2)c(=O)[nH]c1=O` the Activity [11] was < 0.25%.

`CCCC(=O)NC[C@H]1O[C@@H](n2cc(C)c(=O)[nH]c2=O)C[C@@H]1O` was tested, and the inhibition [12] was 38% and the inhibition [13] was 77%.

In the case of `CC(=O)NCC(O)[C@H]1O[C@@H](n2cc(C)c(=O)[nH]c2=O)C[C@@H]1O` (stereo in doubt; [14C]4b), the Activity [14] is reported as “inactive”.

`Nc1ccn([C@H]2C[C@H](O)[C@@H](COP(=O)(O)OP(=O)(O)OP(=O)(O)O)O2)c(=O)n1` was tested, and the inhibition [15] was 82%, the inhibition [16] was 15% and the inhibition [17] was 27%.

For `CCNc1cn([C@H]2C[C@H](O)[C@@H](CO)O2)c(=O)[nH]c1=O`, the inhibition [18] was 25% and the inhibition [19] was 13%.

`CCCn1c(=O)c(C)cn([C@H]2C[C@H](O)[C@@H](CO)O2)c1=O` showed an inhibition [6] of 34% and an inhibition [7] of 16%.

`Nc1ncnc2c1ncn2[C@H]1C[C@H](O)[C@@H](COP(=O)(O)OP(=O)(O)OP(=O)(O)O)O1` showed an Activity [20] of 108%, an Activity [21] of 56% and an Activity [22] of 107%.

Work on `Nc1ccn([C@H]2C[C@H](O)[C@@H](CO)O2)c(=O)n1` yielded an inhibition [23] of 24% and an inhibition [1] of 10%.
